Consider 95 molecules from ChEMBL document CHEMBL4513216, “Probing the Open Global Health Chemical Diversity Library for Multistage-Active Starting Points for Next-Generation Antimalarials” (ACS Infect Dis, 2020).

This series is described as follows: Toxicity liver stage against HepG2, at 10uM. The format is cell-based. Details: test concentration 10 uM, cell line HepG2-A16-CD81EGFP. To be noted: human, HepG2-A16-CD81EGFP cells; read-out: INHIBITION
In outline: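 Uninfected HepG2-A16-CD81EGFP cells, 3 × 10^3 per well, 1536-well, plated on prespotted compound at 10 μM final, parasite-free screening media added to match infected plates; puromycin 10 μM positive, DMSO 0.5% negative; run in parallel with 48 h PbLuc assay at 37 °C, 5% CO2; viability by CellTiter-Glo luminescence, normalized to controls.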

Turning to `Cn1cc(CN2CCCC23CCN(S(C)(=O)=O)CC3)cn1`, the cytotoxicity at 10 µM was -82.1%.

For `Cc1cc(C(=O)NCc2ccnc(N3CCN(C)CC3)c2)no1`, the cytotoxicity at 10 µM was -6.63%. The result for `CCOCC(O)CN1CCN(C(=O)Cc2ccccc2Cl)CC1` (stereo not given) reads -1.19%. The value for `COc1ccc(NC(=O)Cn2nc(C)c(C(C)=O)c2C)cc1` was -3.66%.

For the molecule `Cc1ccc(-c2n[nH]cc2CN(Cc2nccn2C)C(C)C)cc1C`, the cytotoxicity at 10 µM came out at 2.57%. On to `Cc1nc(C)c(C(C)NCc2c(C)nn(C)c2N(C)C)s1` (stereo not given), for which the cytotoxicity at 10 µM was -4.96%. As for `COCCOCC1(CNC(=O)c2ccc(OC)cc2)C[C@@H](O)[C@@H](O)C1` (stereo not given in full), the cytotoxicity at 10 µM was 0.0221%. The result for `CCc1nc(COc2ccc(OCc3cnn(C)c3)cc2)no1` reads -14.9%. `Cc1nn(C)c(C)c1CN(C)C(=O)C1COc2ccccc2C1` (stereo not given): the cytotoxicity at 10 µM is -3.35%. For the molecule `CC(=O)c1ccc(C(=O)Nc2ccnc(N(C)C)n2)cc1`, the cytotoxicity at 10 µM came to 2.49%. The result for `CCS(=O)(=O)c1ccccc1N1CCC(NC(=O)C(C)C)CC1` reads -3.87%; that for `Cc1ccc(S(=O)(=O)Cc2noc([C@@H]3C[C@@H](O)CN3C)n2)cc1`, 0.847%. The result for `O=C(O)[C@]12CCCN(Cc3ccccn3)[C@@H]1CCN(c1cnccn1)C2` reads 2.12%; that for `Cc1cnn(CCNCc2nnc(-c3ccccc3)o2)c1`, -10.4%. The value for `Cn1[nH]c(C2CCC2)c(-c2ccc3c(c2)OCO3)c1=N` was -42.3%; that for `OCCn1cc(CN2CCN(CCOc3ccccc3)CC2)cn1` was -8.43%. As to `Cc1csc(C2(NCc3nc(-c4ccco4)no3)CCCC2)n1`, the cytotoxicity at 10 µM turned out to be 3.18%. As to `COCc1csc(NC(=O)NCc2ccccn2)n1`, the cytotoxicity at 10 µM was determined as 11.3%. The value for `CO[C@H]1CCN(c2ccc(C)nn2)[C@H]1Cc1cnn(C)c1` was -12.7%; that for `CN(C)c1cncc(C2CCN(CC(N)=O)CC2)n1` was 3.07%; that for `O=C(c1ncccn1)N1CCC[C@]2(C[C@H](OCC3CC3)CO2)C1` was -86%.

Regarding `CCOCC1CN(C(=O)COc2ccccc2)Cc2cn(C)nc21` (stereo not given), the cytotoxicity at 10 µM worked out at 9.08%. `CC(C)N(C)Cc1nnc2n1CCCN(c1ncccn1)C2`: the cytotoxicity at 10 µM was determined as 3.24%.

For the molecule `CSc1ccc(NC(=O)Cn2cc(N)cn2)cc1`, the cytotoxicity at 10 µM amounted to 0.14%. The result for `Cc1noc(C)c1CNCC1(COc2cccnc2)C[C@@H](O)[C@@H](O)C1` (stereo not given in full) reads -2.36%; that for `CC(C)Cc1noc(C2CCN(C(=O)c3cccs3)CC2)n1`, 9.81%.

Take `Cc1cccc(CN(Cn2nc(C)c3c(C)onc3c2=O)C2CC2)c1`: the cytotoxicity at 10 µM stood at 1.33%. The value for `COCc1cc(N2CCc3onc(-c4cccc(OC)c4)c3C2)ncn1` was 14.4%; that for `CCCn1c(C)c(CC(=O)N(C)CC(=O)OC)c2c1CC(C)(C)CC2=O` was -0.839%; that for `Cc1occc1C(=O)N1C[C@@H]2OCCN(c3ncccn3)[C@@H]2C1` was 7.34%. On to `CCN(CC1CN(Cc2ncc(C)o2)CCO1)c1cccnn1` (stereo not given), for which the cytotoxicity at 10 µM was -0.343%. The value for `CCS(=O)(=O)CCNCc1cc(O)c2cc(C)cc(C)c2n1` was 1.36%; that for `CC(C)(C)c1cc(CN2C[C@@H]3CC[C@H]2CN(Cc2ccccn2)C3)n[nH]1` was -0.123%; that for `Cc1nc(NCCc2ccc(Cl)cc2)cc(C(=O)N2CCCCC2)n1` was -23%.

`O=C(NCC1CCN(C(=O)c2ccoc2)CC1)c1ccccc1Br`: the cytotoxicity at 10 µM is -12.3%. In the case of `CC1(C)CC(N(Cc2ccccc2)Cc2cccnc2)CC(C)(C)N1`, the cytotoxicity at 10 µM was 2.67%. `CC(C)CCC(C)NC(=O)Nc1ccccn1` (stereo not given): the cytotoxicity at 10 µM was found to be 5.28%. The value for `Cc1nn(-c2ccccc2)c(C)c1CNC(=O)NC1CC(=O)N(C)C1` (stereo not given) was -2.17%; that for `O=C1NCc2ccccc2CC12CCN(Cc1ccncc1Cl)C2` (stereo not given) was 8.27%. The result for `CCOC(=O)[C@@H]1[C@@H](OC)C(=O)N(C)C12CCN(C(=O)C(CC)CC)CC2` reads -0.00815%; that for `O=C([C@H]1CCCO1)N1CCC2(CC1)CNCc1ccccc12`, -2.57%; that for `Cc1cccc(N2CCC3(CCCN3Cc3cnn(C)c3C)CC2)n1`, -2.35%. The value for `Cc1nnc(NC(=O)c2c3c(nn2C2CCS(=O)(=O)C2)CCC3)s1` (stereo not given) was -14.2%; that for `Cc1cc(C)c2ncn(CCC(C)O)c(=O)c2c1` (stereo not given) was 2.1%; that for `O=C1NC(C(=O)NCc2cccnc2Oc2ccc(F)c(F)c2)CO1` (stereo not given) was -0.115%. Take `CC(=O)NCCNC(=O)NCc1ccc(-n2ccc(C(F)(F)F)n2)cc1`: the cytotoxicity at 10 µM is -6%.

On to `OC(COc1ccccc1)CN1CCC(c2ccn[nH]2)CC1` (stereo not given), for which the cytotoxicity at 10 µM was -3.76%.

As to `CN1CCO[C@@H]2CN(C(=O)NCc3cccc(F)c3)CC[C@@H]2C1`, the cytotoxicity at 10 µM was -111%. The value for `c1cncc(CN2CCCCC2c2ccc(Nc3cnccn3)nc2)c1` (stereo not given) was 4.41%. Regarding `COc1cc(C(C)=O)ccc1SCC(=O)Nc1ccc(C)cn1`, the cytotoxicity at 10 µM was 4.43%. The value for `CCc1cnc(N2C[C@H](OCc3csc(C)n3)[C@H]3COC[C@H]32)nc1` was -2.51%; that for `Cc1ccccc1CN(C)C(=O)CCc1nc(-c2nnc[nH]2)no1` was -42.1%. With `CS(=O)(=O)NCC1CCCCN1C(=O)c1ccsc1` (stereo not given), the cytotoxicity at 10 µM turned out to be 0.555%. Turning to `CCS(=O)(=O)N1C[C@H](c2nc(C)no2)C[C@H]2OCC[C@H]21`, the cytotoxicity at 10 µM was -119%.

Take `CC(NCC1(N(C)C)CCOCC1)c1ccc(Cl)cc1` (stereo not given): the cytotoxicity at 10 µM was -3.19%.

On to `Cc1cc(CN2CCN(C(=O)NCc3csc(C)n3)CC2)on1`, for which the cytotoxicity at 10 µM was -2.95%. Consider `Cc1cccc(C(=O)N2CCc3c(CN(C)C)nn(C)c3C2)n1`, for which the cytotoxicity at 10 µM is 3.61%. Take `CCn1ncc(-c2cc(C(F)(F)F)nc(N3CCC(N)CC3)n2)c1C`: the cytotoxicity at 10 µM is -6%.

For `CN(C)S(=O)(=O)N1CCCC(c2cccc(Cc3ccccc3F)n2)C1` (stereo not given), the cytotoxicity at 10 µM came to 40.4%. Turning to `Cc1cnn(CC(C)NCc2nc(-c3cccnc3)no2)c1` (stereo not given), the cytotoxicity at 10 µM is -8.86%. The value for `O=C(c1c[nH]nn1)N1CCN(C(c2ccccc2)C(F)(F)F)CC1` (stereo not given) was 8.92%; that for `CN(C)C(=O)c1cccc(NC(=O)CN2CCCCC2C2OCCO2)c1` (stereo not given) was -6.95%; that for `CCc1cc(CNC(=O)C2CCC(=O)N(Cc3ccccc3F)C2)on1` (stereo not given) was 1.48%. Turning to `O=C1CC(NS(=O)(=O)N2CCOCC2)CN1CCc1ccccc1` (stereo not given), the cytotoxicity at 10 µM was found to be 14.4%. The result for `COc1ccccc1NC(=O)CC(C)NCCc1sc(C)nc1C` (stereo not given) reads 4.82%; that for `CCOC(=O)CC(C)NC(=O)c1cn(Cc2ccccc2F)nn1` (stereo not given), -4.75%. Regarding `Cc1noc(C)c1C(=O)N1CC[C@]2(C[C@@H](OCc3cccnc3)CO2)C1`, the cytotoxicity at 10 µM was -79.7%.

In the case of `Cc1ccc(C(=O)NC2CCN(Cc3nc(CC(C)C)no3)CC2)s1`, the cytotoxicity at 10 µM turned out to be 7.61%. As for `Cc1cnccc1-c1cnn(CCNC(=O)c2ccncc2)c1C1CC1`, the cytotoxicity at 10 µM was 6.95%. `CSCCc1c(-c2ccccc2)ncn1CC(C)(C)N1CCCC1`: the cytotoxicity at 10 µM was -47.8%. Take `Cc1noc(C)c1CCC(=O)N[C@@H]1CCC[C@@H](Oc2cccnc2)[C@@H]1O`: the cytotoxicity at 10 µM was -0.903%. Turning to `Cc1ccc(CNCc2c(C)nn(C)c2N(C)C)cn1`, the cytotoxicity at 10 µM is 4.65%.

In the case of `CS(=O)(=O)c1ccccc1C(=O)NCCCN1CCc2ccccc2C1`, the cytotoxicity at 10 µM was 1.01%. The value for `OC[C@@H]1CN2CCN(c3ccccn3)C[C@@H]2[C@H]1c1ccccc1` was -2.41%; that for `O=C(CCc1ccc(Cl)s1)NCc1nnc2n1CCCCC2` was -6.1%; that for `CC(=O)N1CCc2nnc(C3CCCN3CC3CCCCC3)n2CC1` (stereo not given) was -1.54%. The value for `Cn1c(=O)c2cc(C(=O)NCCOCC(F)(F)F)ccc2n(C)c1=O` was -13.9%; that for `O=C1COC2(CCN(Cc3nccs3)CC2)CN1c1ccccc1` was -114%; that for `O=C(c1cc(C2CC2)nc2onc(-c3ccccc3)c12)N1CC[C@H](O)C1` was -40.4%. The result for `c1coc(-c2nnc(CN3CCCC(CN4CCCCCC4)C3)o2)c1` (stereo not given) reads -10.5%.

As to `O=C(NCCN1CCOCC1)NCc1cccnc1-n1cccn1`, the cytotoxicity at 10 µM is -2.22%. The value for `CC(C)CSc1ccc(-n2cccn2)nn1` was -218%; that for `COCCOc1cccc(CNCc2c(C)nn(C)c2N(C)C)c1` was -7.19%; that for `Cc1nccc(CNC(=O)N(CCCO)C2CCc3ccccc32)n1` (stereo not given) was -27.3%. The result for `O=S(=O)(NCC1COc2ccccc2C1)N1CCCCCC1` (stereo not given) reads -0.138%; that for `CN(C)c1ccc(C(=O)Nc2ccn(Cc3ccccn3)n2)cn1`, -0.677%. For `c1cn(CCc2c[nH]cn2)c(-c2cc(CN3CCCC3)cs2)n1`, the cytotoxicity at 10 µM was -1.45%. Take `CC(C)(O)c1cn(C2CCN(C(=O)CCC3CCCC3)CC2)nn1`: the cytotoxicity at 10 µM came to 1.2%. Consider `COCCOc1ccnc(-c2noc([C@@H]3CCCN3C(C)C)n2)c1`, for which the cytotoxicity at 10 µM was -12.7%. Take `Cc1cc(=O)c(C(=O)N2CCCCC2c2ccc(F)cc2)c[nH]1` (stereo not given): the cytotoxicity at 10 µM was 3.71%. Turning to `c1cc2c(cc1Cn1cc(C3CCOC3)nn1)CCCO2` (stereo not given), the cytotoxicity at 10 µM was determined as 2.03%. For the molecule `COc1ccc(CNC(=O)N2CCCC(Nc3ccccc3)C2)cn1` (stereo not given), the cytotoxicity at 10 µM was -4.57%.

For the molecule `O=C(NCCn1ccnc1)N1CCN(Cc2cccnc2)CC1`, the cytotoxicity at 10 µM is -4.64%. The value for `CCc1nnc2n1CCN(Cc1ncc(-c3ccc(F)cc3)o1)C2` was -9.42%; that for `CN1CCOC[C@H]1c1nc(-c2cccnc2)c[nH]1` was -0.405%.
